Here are results for 16 molecules from ChEMBL document CHEMBL3864174, “Scaffold-Hopping of Aurones: 2-Arylideneimidazo[1,2-a]pyridinones as Topoisomerase IIα-Inhibiting Anticancer Agents” (ACS Med Chem Lett, 2016).

Active and inactive are the calls of the source. The calls are words filed in the database; no cut-off is given here.

Data set [1] can be described thus: Cell cycle arrest in human MCF7 cells assessed as accumulation at G2/M phase at 2000 nM after 48 hrs by propidium iodide-staining based FACS analysis. It counts as functional. A general note: Flow cytometry measures light scatter and fluorescence of single cells or particles in a stream.
A short description of data set [2]: Cell cycle arrest in human MCF7 cells assessed as accumulation at G0 phase at 2000 nM after 48 hrs by propidium iodide-staining based FACS analysis. The data set is classed as functional.
Data set [3] is described as follows: Inhibition of tubulin polymerization in human MCF7 cells assessed as suppression of protein assembly after 15 mins by spectrophotometric analysis. It counts as cell-based.
Data set [4] is described as follows: (§1) Cytotoxicity against HEK293T cells assessed as cells growth inhibition after 48 hrs by MTT assay. It counts as functional, cell-based. The conditions noted are these: Homo sapiens, HEK-293T. An outline of the steps: (§2)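 MTT colorimetric assay. HEK-293T (kidney line) and VERO cells were tested, and the IC50 was taken as the concentration giving 50% growth inhibition.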

Data set [5] can be described thus: Cytotoxicity against African green monkey Vero cells assessed as cells growth inhibition after 48 hrs by MTT assay. The data set is classed as toxicity, cell-based, Chlorocebus sabaeus. The conditions noted are these: for IC50 at 48 h: African green monkey (Chlorocebus sabaeus), Vero cells; for Activity: chlorocebus sabaeus, vero, 48 h. The procedure, abridged:
as §2
(Tetrazolium dyes change colour on reduction, which living cells bring about.)

Data set [6] in a line: (§3) Cytotoxicity against HEK293T cells assessed as reduction in colony formation after 48 hrs by crystal violet-staining based assay. It counts as functional. The conditions noted are these: Homo sapiens, HEK-293T, read-out: LC50 (the source's name).
Data set [7] is described as follows: Cytotoxicity against African green monkey Vero cells assessed as reduction in colony formation after 48 hrs by crystal violet-staining based assay. The conditions noted are these: chlorocebus sabaeus; for CC50 at 48 h: Vero cells, read-out: LC50; for Activity: vero, 48 h. The data set is classed as toxicity, cell-based.
Data set [8] relates to MCF7. In words: Cytotoxicity against human MCF7 cells assessed as reduction in colony formation after 48 hrs by crystal violet-staining based assay. It counts as functional, cell-based.
For data set [9], the target named is DNA topoisomerase 2-alpha (Homo sapiens) (UniProt P11388). In words: Inhibition of human Topo2alpha-mediated kDNA decatenation at 100 uM after 30 mins by SDS-based agarose gel electrophoresis.
DNA topoisomerase 2-alpha (Homo sapiens), sequence (P11388 whole entry): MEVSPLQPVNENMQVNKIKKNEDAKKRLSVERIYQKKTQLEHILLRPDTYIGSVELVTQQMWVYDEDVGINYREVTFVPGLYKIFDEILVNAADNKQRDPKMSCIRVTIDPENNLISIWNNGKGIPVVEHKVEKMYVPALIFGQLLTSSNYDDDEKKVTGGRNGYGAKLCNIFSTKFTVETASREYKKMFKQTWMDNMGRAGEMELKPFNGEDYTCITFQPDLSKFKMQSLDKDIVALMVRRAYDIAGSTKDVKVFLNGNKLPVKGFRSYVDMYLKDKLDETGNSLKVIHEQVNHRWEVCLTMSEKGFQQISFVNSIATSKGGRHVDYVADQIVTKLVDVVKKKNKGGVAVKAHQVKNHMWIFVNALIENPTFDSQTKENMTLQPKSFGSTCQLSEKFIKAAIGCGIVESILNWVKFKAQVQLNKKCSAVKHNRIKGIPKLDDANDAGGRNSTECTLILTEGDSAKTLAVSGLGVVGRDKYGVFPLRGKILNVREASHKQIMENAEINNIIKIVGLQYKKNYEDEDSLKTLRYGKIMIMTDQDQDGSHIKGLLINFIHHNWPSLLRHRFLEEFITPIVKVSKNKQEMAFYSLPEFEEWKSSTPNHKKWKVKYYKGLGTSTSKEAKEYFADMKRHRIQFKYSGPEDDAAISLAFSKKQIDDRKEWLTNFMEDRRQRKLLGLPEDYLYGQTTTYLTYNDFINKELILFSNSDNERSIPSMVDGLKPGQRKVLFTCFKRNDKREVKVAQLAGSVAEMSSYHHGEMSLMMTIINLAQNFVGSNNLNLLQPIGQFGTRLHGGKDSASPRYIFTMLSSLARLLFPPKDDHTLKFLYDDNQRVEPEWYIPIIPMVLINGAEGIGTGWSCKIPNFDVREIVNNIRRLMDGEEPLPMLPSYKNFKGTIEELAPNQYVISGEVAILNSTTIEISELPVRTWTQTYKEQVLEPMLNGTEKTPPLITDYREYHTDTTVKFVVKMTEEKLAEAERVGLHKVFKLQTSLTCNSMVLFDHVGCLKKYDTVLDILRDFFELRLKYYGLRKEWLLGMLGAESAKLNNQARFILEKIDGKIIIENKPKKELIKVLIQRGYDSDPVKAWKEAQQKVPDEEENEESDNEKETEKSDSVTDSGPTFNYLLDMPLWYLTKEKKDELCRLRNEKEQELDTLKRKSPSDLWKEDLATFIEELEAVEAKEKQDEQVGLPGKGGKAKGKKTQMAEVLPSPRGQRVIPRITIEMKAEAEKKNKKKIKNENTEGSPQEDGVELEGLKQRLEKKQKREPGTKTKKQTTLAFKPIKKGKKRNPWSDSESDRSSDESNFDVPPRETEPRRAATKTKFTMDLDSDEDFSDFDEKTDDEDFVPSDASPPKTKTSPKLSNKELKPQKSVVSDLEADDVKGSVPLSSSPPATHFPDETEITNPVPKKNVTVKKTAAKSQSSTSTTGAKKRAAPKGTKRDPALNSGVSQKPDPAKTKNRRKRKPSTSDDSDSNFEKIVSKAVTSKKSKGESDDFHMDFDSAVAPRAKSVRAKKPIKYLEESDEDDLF
The subject of data set [10] is HEK-293T. The description is as §1. The note with it: Homo sapiens. The data set is classed as functional, cell-based. The procedure, abridged: as §2
In data set [11] the test system is MCF7. Nature of the data set: Cytotoxicity against human MCF7 cells assessed as cells growth inhibition after 48 hrs by MTT assay. The data set is classed as functional, cell-based.
The nature of data set [12]: Cytotoxicity against human MDA-MB-231 cells assessed as reduction in cell viability after 48 hrs by MTT assay. It counts as functional, cell-based. The note with it: MDA-MB-231, 48 h.
Data set [13] can be described thus: Cytotoxicity against human MDA-MB-468 cells assessed as reduction in cell viability after 48 hrs by MTT assay. The data set is classed as functional, cell-based. The conditions noted are these: MDA-MB-468, 48 h.
The subject of data set [14] is HEK-293T. Described as §3. It counts as functional. The note with it: Homo sapiens.
The target in data set [15] is DNA topoisomerase 2-alpha (Homo sapiens) (UniProt P11388). Nature of the data set: Poison activity at human Topo2alpha using pUC19 as substrate assessed as DNA cleavage-complex formation at 100 uM measured after 20 mins by ethidium bromide staining based SDS-agarose gel electrophoresis.
Data set [16] can be described thus: Binding affinity to DNA (unknown origin) assessed as occurrence of hypochromism after 1 hr by UV-Vis spectrophotometric analysis. The procedure, abridged: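 UV absorption of DNA near 260 nm, recorded with and without increasing compound concentrations; hypochromism was taken as the binding read-out.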
Data set [17] is described as follows: Cell cycle arrest in human MCF7 cells assessed as accumulation at subG1 phase at 100 nM after 48 hrs by propidium iodide-staining based FACS analysis (reference value: 0.8 +/- 0.1 %). It counts as functional.
Data set [18] in a line: Cell cycle arrest in human MCF7 cells assessed as accumulation at G2/M phase at 70 nM after 48 hrs by propidium iodide-staining based FACS analysis (reference value: 41 +/- 2.8 %). It counts as functional.
For data set [19], the system named is MCF7. In words: Inhibition of topoisomerase in human MCF7 cell nuclear lysates assessed as reduction in relaxation of supercoiled plasmid DNA NFkB substrate at 10 to 70 nM after 30 mins by ethidium bromide-staining based agarose gel electrophoresis. The procedure, abridged:
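Ex vivo topoisomerase assay using MCF-7 nuclear lysate with NFkB plasmid as substrate. Compound ranged from 10 nM to 75 nM, with lanes for plasmid alone and untreated lysate, and an etoposide lane at 45 µM.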

In general, IC50 refers to the concentration that gives 50% inhibition. As to `COc1ccc(/C=C\c2cc(OC)c(OC)c(OC)c2)cc1O` [COMBRETASTATIN A4], the outcome in [1] and in [2] was Active. Also, the IC50 in data set [3] came out at 2500 nM.

With `COc1ccc(/C=C2\N=C3C=CC(Cl)=CN3C2=O)cc1`, the IC50 in data set [4] was 80 nM. Moreover, in data set [5], the IC50 at 48 h was determined as 1500 nM. Also, the CC50 in data set [6] amounted to 40 nM. Moreover, the CC50 at 48 h in [7] was 1500 nM. Moreover, in the data set on MCF7 [8], the result was Active.

Take `CN(C)c1ccc(/C=C2\N=C3C=CC=CN3C2=O)cc1`: the inhibition entry in [9] is “Active”.

For the molecule `O=C1/C(=C/c2ccc(Cl)cc2)N=C2C=CC(Br)=CN12`, the inhibition result in data set [9] was “Active”.

For the molecule `COc1cc(/C=C2\N=C3C=CC=CN3C2=O)cc(OC)c1OC`, the IC50 in data set [4] came out at 10 nM. Moreover, the IC50 at 48 h in data set [5] turned out to be 200 nM. In addition, in data set [6], the CC50 came to 55 nM. Moreover, the CC50 at 48 h in [7] was determined as 1000 nM. The outcome in the data set with MCF7 [8] was Active.

In the case of `O=C1/C(=C/c2ccc(Br)cc2)Oc2ccccc21`, the inhibition result in [9] was “Active”. Moreover, the figures for the IC50 in data set [4], in [12] and in data set [13] were 900 nM, 600 to 840 nM and 600 to 840 nM, respectively. Also, the “growth inhibition (GI)” value in the data set on HEK-293T [10] and with MCF7 [11] was “Dose-dependent effect” each time. Further, the IC50 at 48 h in data set [5] came to 2400 nM. Besides, the Activity entry (in data set [5]; in the data set with HEK-293T [14]; in data set [7]; in the data set with MCF7 [8]) was “Dose-dependent effect” throughout.

Turning to `O=C1/C(=C/c2ccc(Br)cc2)N=C2C=CC=CN12`, the inhibition entry (in data set [9]; in the data set with MCF7 [19]) was “Active” in each case. Further, the outcome in [15] was Active. For the same molecule, the Kb in data set [16] stood at 2.5e+06 M⁻¹. The IC50 in data set [4] was 45 nM; in [12], 76 nM; in data set [13], 70 nM; in data set [3], 60 nM. Besides, the “growth inhibition (GI)” value with HEK-293T [10] and with MCF7 [11] was “Dose-dependent effect” throughout. Further, the IC50 at 48 h in [5] is 200 nM. In addition, the Activity entry was “Dose-dependent effect” in [5]; “Dose-dependent effect” in the data set on HEK-293T [14]; “Dose-dependent effect” in [7]; “Dose-dependent effect” in the data set on MCF7 [8]; 19.9% in data set [17]; 33.2% in [18]. For the same molecule, the CC50 in [6] was determined as 20 nM. In addition, the CC50 at 48 h in data set [7] came out at 1500 nM.

As for `COc1cc([C@@H]2c3cc4c(cc3[C@@H](O[C@@H]3O[C@@H]5CO[C@@H](C)O[C@H]5[C@H](O)[C@H]3O)[C@H]3COC(=O)[C@H]23)OCO4)cc(OC)c1O` [ETOPOSIDE], in data set [9], the inhibition entry was “Active”. Also, the IC50 in [4] was determined as 22000 nM. Also, the IC50 at 48 h in data set [5] is 50000 nM.

As to `O=C1/C(=C/c2ccc(Cl)cc2)N=C2C=CC=CN12`, the inhibition result in data set [9] is “Active”. Also, the IC50 in data set [4] came out at 30 nM. Further, the IC50 at 48 h in data set [5] stood at 200 nM. The CC50 in [6] worked out at 40 nM. Also, the CC50 at 48 h in data set [7] stood at 1500 nM. In addition, in the data set on MCF7 [8], the result was Active.

`COc1ccc(OC)c(/C=C2\N=C3C=CC=CN3C2=O)c1`: the inhibition result in data set [9] is “Active”. Also, the IC50 in data set [4] worked out at 150 nM. Moreover, the IC50 at 48 h in data set [5] amounted to 1500 nM. For the same molecule, the CC50 in data set [6] was 60 nM. Also, in data set [7], the CC50 at 48 h was 1500 nM. Moreover, the outcome in the data set on MCF7 [8] was Active.

For `O=C1/C(=C/c2ccc(Cl)cc2)N=C2C(Br)=CC(Br)=CN12`, the inhibition entry in data set [9] is “Active”.

For `O=C1/C(=C/c2ccc(Cl)cc2)N=C2C=CC(Cl)=CN12`, in data set [9], the inhibition entry was “Active”. Moreover, the IC50 in data set [4] was found to be 45 nM. Besides, the IC50 at 48 h in data set [5] is 1500 nM. Besides, the CC50 in [6] was 40 nM. Moreover, in [7], the CC50 at 48 h is 1500 nM. Moreover, the outcome in the data set on MCF7 [8] was Active.

`COc1ccc(/C=C2\Oc3ccccc3C2=O)cc1` [4'-METHOXY-AURONE]: the inhibition entry in data set [9] was “Active”. Also, the IC50 in data set [4] was 700 nM; in data set [12], 600 to 840 nM; in data set [13], 600 to 840 nM. Besides, the “growth inhibition (GI)” value with HEK-293T [10] and with MCF7 [11] was “Dose-dependent effect” throughout. Further, in [5], the IC50 at 48 h came out at 2500 nM. The Activity result (in data set [5]; in the data set with HEK-293T [14]; in data set [7]; with MCF7 [8]) was “Dose-dependent effect” each time.

With `COc1cccc(/C=C2\N=C3C=CC=CN3C2=O)c1`, the inhibition entry in [9] was “Active”. The IC50 in data set [4] was determined as 80 nM. For the same molecule, in data set [5], the IC50 at 48 h was 1500 nM. Further, the CC50 in [6] turned out to be 75 nM. The CC50 at 48 h in data set [7] was found to be 1500 nM. For the same molecule, the outcome in the data set on MCF7 [8] was Active.

As to `O=C1/C(=C/c2ccc(O)cc2)N=C2C=CC=CN12`, in [4], the IC50 worked out at 40 nM. Besides, the IC50 at 48 h in data set [5] is 1500 nM. Besides, in data set [6], the CC50 is 50 nM. In addition, in [7], the CC50 at 48 h worked out at 1500 nM. Further, the outcome with MCF7 [8] was Active.

As to `CC1=CN2C(=O)/C(=C/c3ccc(Cl)cc3)N=C2C=C1`, in data set [9], the inhibition result is “Active”.
